These results are taken from ChEMBL document CHEMBL1671619, “Efficacy of pyrvinium pamoate against Cryptosporidium parvum infection in vitro and in a neonatal mouse model” (Antimicrob Agents Chemother, 2008).

Series [1] relates to HCT-8. Kind of series: Cytotoxicity against human HCT8 cells assessed as reduction in viable cells at 100 uM by neutral red assay. It is filed as cell-based. The note with it: hct-8, 100 µM.
The test system of series [2] is HCT-8. The experiment in a line: Cytotoxicity against human HCT8 cells assessed as reduction in viable cells by neutral red assay. In kind it is cell-based.
For series [3], the system named is Cryptosporidium parvum. Kind of series: Antimicrobial activity against Cryptosporidium parvum infected in human HCT-8 cells after 48 hrs by ELISA. In kind it is functional, organism-based. The note with it: HCT-8, 48 h. The gist of the method: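 HCT-8 monolayers (5 × 10⁴ cells/well, seeded 24 h before) infected with 5 × 10³ Iowa-isolate oocysts in medium with 0.05% bile salts, 90 min at 37°C, then washed. Drug added in growth medium (0.5% DMSO final for DMSO-dissolved drug), 48 h at 37°C. Formalin-fixed; rat anti-sporozoite serum, HRP anti-rat, TMB, A450. Freeze-thawed oocyst background subtracted; % inhibition vs untreated infected wells; triplicate wells, two experiments.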
(In an ELISA, binding on a coated surface is turned into a signal by an enzyme label.)

Series [4] deals with HCT-8. The experiment in a line: Cytotoxicity against human HCT8 cells assessed as reduction in viable cells at 80 uM by neutral red assay. In kind it is cell-based. The note with it: hct-8, 80 µM.
Series [5] deals with Cryptosporidium parvum. Kind of series: Antimicrobial activity against Cryptosporidium parvum infected in SCID mouse assessed as reduction in parasite burden at 200 mg/kg/day, po for 10 days. It is filed as functional, organism-based.
The subject of series [6] is Cryptosporidium parvum. The experiment in a line: Antimicrobial activity against Cryptosporidium parvum infected in SCID mouse assessed as reduction in parasite burden at 100 mg/kg/day, po for 10 days. It is filed as functional, organism-based.
Series [7] relates to Cryptosporidium parvum. The experiment in a line: Antimicrobial activity against Cryptosporidium parvum infected in human HCT-8 cells. It is filed as functional, organism-based.
The subject of series [8] is Cryptosporidium parvum. Kind of series: Antimicrobial activity against Cryptosporidium parvum infected in neonatal ICR swiss mouse assessed as reduction in oocyst shedding at 150 mg/kg/day, po measured on day 6. It is filed as functional. Details: scale not given: the % may be the effect or the level left.
Series [9] has as its system Cryptosporidium parvum. The experiment in a line: Antimicrobial activity against Cryptosporidium parvum infected in human HCT-8 cells assessed as growth inhibition after 48 hrs by ELISA. It is filed as functional. The gist of the method:
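HCT-8 cells seeded at 5 × 10⁴/well 24 h before infection, then infected with 5 × 10³ Iowa-isolate oocysts in RPMI/10% FBS/0.05% bile salts for 90 min at 37°C and washed. Drug was added and cells incubated 48 h at 37°C, formalin-fixed, then probed with rat anti-sporozoite serum, HRP anti-rat and TMB, read at A450. Freeze-thawed-oocyst background was subtracted; % inhibition was taken versus untreated infected wells. Triplicate wells, two experiments.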

Series [10] deals with Cryptosporidium parvum. The experiment in a line: Antimicrobial activity against Cryptosporidium parvum infected in neonatal BALB/C mouse assessed as reduction in trophozoites in appendix at 100 mg/kg/day, po for 6 days by hematoxylin and eosin staining. It is filed as functional. Also on record: scale not given: the % may be the effect or the level left. The gist of the method: (§1)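 Neonatal BALB/c mice were infected orally with 10⁵ oocysts and dosed orally for 6 days from day 3 postinfection, with necropsy on day 9. 1-cm sections of ileum (1–6 cm proximal to appendix), appendix/ileocecal junction and distal colon were formalin-fixed and H&E-stained. Two blinded readers counted trophozoites per 1,000 epithelial cells on duplicate sections. The per-mouse summary score summed all sections; comparison was against water-vehicle controls.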

The test system of series [11] is Cryptosporidium parvum. Kind of series: Antimicrobial activity against Cryptosporidium parvum infected in neonatal BALB/C mouse assessed as reduction in number of trophozoites at 5 mg/kg/day, po for 6 days. Details: scale not given: the % may be the effect or the level left.
In series [12] the test system is Cryptosporidium parvum. Kind of series: Antimicrobial activity against Cryptosporidium parvum GCH1 infected in MDBK cells after 48 hrs by ELISA. In kind it is functional.
In series [13] the test system is Cryptosporidium parvum. Kind of series: Antimicrobial activity against Cryptosporidium parvum infected in neonatal ICR swiss mouse assessed as reduction in oocyst shedding at 50 mg/kg/day, po measured on day 6. In kind it is functional. Also on record: scale not given: the % may be the effect or the level left.
For series [14], the system named is Cryptosporidium parvum. The experiment in a line: Antimicrobial activity against Cryptosporidium parvum infected in neonatal BALB/C mouse assessed as reduction in trophozoites in colon at 100 mg/kg/day, po for 6 days by hematoxylin and eosin staining. In kind it is functional. Also on record: scale not given: the % may be the effect or the level left. The gist of the method:
as §1

Series [15] deals with Cryptosporidium parvum. Kind of series: Antimicrobial activity against Cryptosporidium parvum infected in neonatal BALB/C mouse assessed as reduction in oocyst shedding at 100 mg/kg/day, po for 4 days treated 3 days postinfection. In kind it is functional. Details: scale not given: the % may be the effect or the level left. In short, it runs like this: (§2)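 3-day-old BALB/c mice were inoculated orally with 10⁵ Iowa-isolate oocysts, and oral daily dosing started 3 days postinfection; water-treated mice served as vehicle controls. Mice were killed on day 9. Distal-colon stool (2–3 μl) was smeared, methanol-fixed and IFA-stained, and oocysts were counted over 21 fields at ×400. % reduction was taken versus vehicle mice; Mann-Whitney tests were used.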

The test system of series [16] is Cryptosporidium parvum. The experiment in a line: Antimicrobial activity against Cryptosporidium parvum infected in neonatal BALB/C mouse assessed as reduction in oocyst shedding at 100 mg/kg/day, po for 6 days treated 3 days postinfection. In kind it is functional. Also on record: scale not given: the % may be the effect or the level left. The gist of the method:
as §2

Series [17] deals with Cryptosporidium parvum. The experiment in a line: Antimicrobial activity against Cryptosporidium parvum infected in neonatal BALB/C mouse assessed as reduction in trophozoites in ileum at 100 mg/kg/day, po for 6 days by hematoxylin and eosin staining. Also on record: scale not given: the % may be the effect or the level left. It is filed as functional. In short, it runs like this: as §1

The test system of series [18] is Cryptosporidium parvum. Kind of series: Antimicrobial activity against Cryptosporidium parvum infected in neonatal BALB/C mouse assessed as reduction in oocyst shedding at 5 mg/kg/day, po for 4 days treated 3 days postinfection. In kind it is functional. Also on record: scale not given: the % may be the effect or the level left. In short, it runs like this: (§3)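 3-day-old BALB/c mice infected orally with 10⁵ Iowa-isolate oocysts. Oral dosing from day 3 post-infection, 4 or 6 consecutive days, in water with 5% DMSO or 5–10% ethanol final; vehicle controls matched. Euthanized day 9 post-infection. Distal-colon stool smears (2–3 μl) were methanol-fixed and IFA-stained. Oocysts counted over 21 fields at ×400 along a transect; reduction expressed relative to vehicle controls.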

Series [19] concerns Cryptosporidium parvum. The experiment in a line: Antimicrobial activity against Cryptosporidium parvum infected in neonatal BALB/C mouse assessed as reduction in trophozoites in appendix at 5 mg/kg/day, po for 6 days by hematoxylin and eosin staining. Also on record: scale not given: the % may be the effect or the level left. It is filed as functional. The gist of the method:
(§4)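 Infected neonatal BALB/c mice (10⁵ oocysts orally at 3 days old) dosed orally for 6 days from day 3; killed day 9. 1-cm ileal sections (1–6 cm proximal to appendix), appendix/ileocecal junction, and distal colon were formalin-fixed and H&E-stained. Trophozoites per 1,000 epithelial cells scored blind by two readers on duplicate sections. Per-mouse summary score summed across sections; compared with vehicle controls.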

The test system of series [20] is Cryptosporidium parvum. Kind of series: Antimicrobial activity against Cryptosporidium parvum infected in neonatal BALB/C mouse assessed as reduction in trophozoites in colon at 5 mg/kg/day, po for 6 days by hematoxylin and eosin staining. It is filed as functional. Also on record: scale not given: the % may be the effect or the level left. The gist of the method: as §4

Series [21] has as its system Cryptosporidium parvum. Kind of series: Antimicrobial activity against Cryptosporidium parvum infected in neonatal BALB/C mouse assessed as reduction in oocyst shedding at 12.5 mg/kg/day, po for 4 days treated 3 days postinfection. In kind it is functional. Details: scale not given: the % may be the effect or the level left. The gist of the method:
as §3

For series [22], the system named is Cryptosporidium parvum. The experiment in a line: Antimicrobial activity against Cryptosporidium parvum infected in neonatal BALB/C mouse assessed as reduction in oocyst shedding at 5 mg/kg/day, po for 6 days treated 3 days postinfection. In kind it is functional. Details: scale not given: the % may be the effect or the level left. In short, it runs like this: as §3

Series [23] relates to HCT-8. Kind of series: Cytotoxicity against human HCT8 cells assessed as reduction in viable cells after 48 hrs at 1.6 uM by MTS assay. The note with it: hct-8, 48 h. In kind it is cell-based. In general terms: Tetrazolium assays rely on reduction of a dye to a coloured formazan, in cell work by metabolically active cells.
Series [24] has as its system Cryptosporidium parvum. The experiment in a line: Antimicrobial activity against Cryptosporidium parvum infected in neonatal BALB/C mouse assessed as reduction in number of trophozoites at 5 mg/kg/day, po for 6 days. The note with it: in the assay text read “100 mg/kg/day” for “5 mg/kg/day”. In kind it is functional. Also on record: scale not given: the % may be the effect or the level left. In short, it runs like this:
as §4

Series [25] has as its system Cryptosporidium parvum. The experiment in a line: Antimicrobial activity against Cryptosporidium parvum infected in neonatal BALB/C mouse assessed as reduction in trophozoites in ileum at 5 mg/kg/day, po for 6 days by hematoxylin and eosin staining. It is filed as functional. Details: scale not given: the % may be the effect or the level left. In short, it runs like this:
as §4

In series [26] the test system is HCT-8. The experiment in a line: Cytotoxicity against human HCT8 cells assessed as reduction in viable cells after 48 hrs by MTS assay. It is filed as cell-based. The note with it: hct-8, 48 h.

As usually defined, the pIC50 is the IC50 on a negative log10 scale, so that one unit is a factor of ten.

Molecules are shown by their SMILES. pIC50: −log10 of the molar value. Activity calls are given as the source filed them. The calls are words filed in the database; no cut-off is given here. Some results are limits rather than exact numbers.

In the case of `CCN(CC)CCCC(C)Nc1ccnc2cc(Cl)ccc12` (stereo not drawn) [CHLOROQUINE], the values for the Activity in the series on HCT-8 [1], in the series with HCT-8 [2] and in the series with HCT-8 [4] were 15%, less than 5% and 12%, respectively. The negative-log IC50 (pIC50) in the series with Cryptosporidium parvum [3] is 4.57.
Take `CC(=O)Oc1ccccc1C(=O)Nc1ncc([N+](=O)[O-])s1` [NITAZOXANIDE]: the result in the series on Cryptosporidium parvum [5] and in the series on Cryptosporidium parvum [6] was inactive. The molecule also showed a pIC50 in the series with Cryptosporidium parvum [7] of 5.42. In addition, the Activity in the series with Cryptosporidium parvum [8] is reported as less than 5%.
On to `NC[C@@H]1O[C@H](O[C@H]2[C@@H](O)[C@H](O[C@@H]3[C@@H](O)[C@H](N)C[C@H](N)[C@H]3O[C@H]3O[C@H](CO)[C@@H](O)[C@H](O)[C@H]3N)O[C@@H]2CO)[C@H](N)[C@@H](O)[C@@H]1O` [PAROMOMYCIN], for which, in the series on Cryptosporidium parvum [9], the “inhibition (INH)” value was determined as 40%. The Activity in the series on Cryptosporidium parvum [10] is reported as 90%; with Cryptosporidium parvum [11] it was 85%; in the series with Cryptosporidium parvum [12], greater than 80%; with Cryptosporidium parvum [13], less than 2%; with Cryptosporidium parvum [14], 90%; in the series with Cryptosporidium parvum [15] it was 95%. For the same molecule, the Activity is 96.4% in the series with Cryptosporidium parvum [16] and 90% in the series with Cryptosporidium parvum [17]. In addition, the negative-log IC50 (pIC50) in the series on Cryptosporidium parvum [3] was 3.15.
As to `Cc1cc(/C=C/c2ccc3cc(N(C)C)ccc3[n+]2C)c(C)n1-c1ccccc1` [PYRVINIUM], the Activity with Cryptosporidium parvum [18] amounted to 92.6%; in the series with Cryptosporidium parvum [19], 90%; in the series with Cryptosporidium parvum [20], 90%; in the series on Cryptosporidium parvum [21], 89.3%; in the series with Cryptosporidium parvum [22], 96.6%; with HCT-8 [23], 40%. Besides, the Activity with Cryptosporidium parvum [24] is on record as 99%; in the series with Cryptosporidium parvum [25], 90%; in the series with HCT-8 [26] it was less than 15%. Besides, the negative-log IC50 (pIC50) with Cryptosporidium parvum [3] is 6.45.
